High-throughput results from PubChem.
MPTP inh: inhibitors of mitochondrial permeability transition pore; AID 602449; isolated mouse mitochondria, Ca2+ swelling absorbance, 30 min; inhibition, % at 10 µM; hit rate 1.4% among 360,000;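 active = inhibition of 50% or more, scaled per plate between neutral and stimulator controls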
GPR7 antagonist: blocks human GPR7 receptor signaling | P48145 | inhibition, % at 4.4 µM | hit rate 1.1% among 290,000 | GPR7-expressing cells, fluorescence antagonist assay; in the data active = inhibition above about 16%, passing the limit was not always enough;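 note: cells stimulated with the agonist NPW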
Target sequence (P48145 whole entry, looked up): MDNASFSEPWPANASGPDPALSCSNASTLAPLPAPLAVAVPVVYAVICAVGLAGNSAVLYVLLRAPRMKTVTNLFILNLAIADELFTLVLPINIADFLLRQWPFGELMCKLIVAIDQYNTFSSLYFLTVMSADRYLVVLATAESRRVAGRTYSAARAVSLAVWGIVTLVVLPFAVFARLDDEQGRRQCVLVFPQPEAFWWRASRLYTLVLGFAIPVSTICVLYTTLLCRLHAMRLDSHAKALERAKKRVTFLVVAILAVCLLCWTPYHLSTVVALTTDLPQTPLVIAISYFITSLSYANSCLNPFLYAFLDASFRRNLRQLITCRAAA
DAGLB inhibitor: blocks human DAGLB lipase activity; HEK293T DAGLB membrane lysate, EnzChek fluorogenic substrate; hit rate 0.059% among 340,000; Q8NCG7; inhibition, % at 5.17 µM; in the data active = inhibition above about 34%
TAAR1 agonist: human TAAR1 agonism; hit rate 0.99% among 360,000; CHO RD-HGA16 TAAR1, Fluo-8 calcium fluorescence; vehicle wells 0%, saturating PEA agonist 100%; AID 624467; activation, % at 3 µM; Q96RJ0;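 active = activation above the mean activation of all test compounds in the run plus 3 SD, cut at about 38% in these data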
Target sequence (Q96RJ0 whole entry, looked up): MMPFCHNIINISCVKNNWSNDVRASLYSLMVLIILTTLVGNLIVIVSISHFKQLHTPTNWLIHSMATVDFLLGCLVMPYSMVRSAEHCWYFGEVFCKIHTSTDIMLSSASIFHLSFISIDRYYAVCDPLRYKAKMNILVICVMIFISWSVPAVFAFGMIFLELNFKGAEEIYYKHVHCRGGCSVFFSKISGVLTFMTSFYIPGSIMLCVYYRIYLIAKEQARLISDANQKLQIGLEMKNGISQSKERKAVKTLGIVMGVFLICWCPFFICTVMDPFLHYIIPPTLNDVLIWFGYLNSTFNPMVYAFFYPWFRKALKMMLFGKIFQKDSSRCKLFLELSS
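Test system: RD-HGA16 (CHO) cells co-expressing Gα16 and hTAAR1 / Benchmarks: DMSO vehicle as 0%, PEA at EC100 as 100% / Repeats: no replicates (n 1) / Measure: % activation from peak over basal fluorescence ratio, DMSO-to-PEA scaled / Timing: 17-24 h plating, Fluo-8 75 min 37 °C, 30 min RT / Technique: kinetic Fluo-8 calcium fluorescence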
TAAR1 antag: antagonists of human TAAR1 | Q96RJ0 | CHO RD-HGA16 TAAR1, Fluo-8 calcium fluorescence, antagonist | inhibition, % at 3 µM | hit rate 1.5% among 360,000 | AID 624466;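 active = inhibition above a per-plate cutoff, the mean inhibition of test compounds on that plate plus 3 SD, cut at about 49% in these data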
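Test system – hTAAR1-expressing CHO RD-HGA16 cells, Gα16-coupled · Also added – β-PEA at EC80 concentration, post-compound challenge · Compound – 3 µM, single point · Incubation – dye loading 75 min at 37 °C, then 30 min room temperature · Measured by – Fluo-8 intracellular calcium dye fluorescence, real-time kinetic reads · Benchmarks – vehicle and agonist controls · Replicates – singlicate, one well per test compound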
Rh123 counter: membrane potential counter-screen of mitochondrial pore inhibitors; shares compounds with MPTP inh; isolated mitochondria, Rhodamine 123 fluorescence; inhibition, % at 10 µM; hit rate 78% among 5,000; AID 624504; in the data active = inhibition above about 22%
MPTP abs DR: MPTP inhibition, dose response swelling confirmation; isolated mitochondria swelling, absorbance; shares compounds with MPTP inh; hit rate 58% among 780; IC50, µM; AID 651561; in the data active = IC50 below about 20 µM
MPTP counter DR: active in counter-screen for permeability transition pore inhibitors; shares compounds with MPTP inh; isolated mitochondria counterscreen, fluorescence read-out; IC50, µM; hit rate 49% among 780; AID 651564; in the data active = IC50 below about 80 µM
TAAR1 ag conf: human TAAR1 agonism, confirmed; shares compounds with TAAR1 agonist; CHO RD-HGA16 TAAR1, Fluo-8 calcium fluorescence; scaled: DMSO 0%, maximal phenethylamine 100%; activation, % at 3 µM; hit rate 82% among 2,400;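 active = activation above a cutoff set at the run's mean compound activation plus 3 SD, cut at about 39% in these data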
Ga16 ag counter: counter-screen for TAAR1 agonists: nonselective agonists in parental cells | shares compounds with TAAR1 agonist | CHO-Ga16 parental, Fluo-8 calcium fluorescence; normalized to maximal ATP response, DMSO zero | activation, % at 3 µM | hit rate 50% among 2,400 | AID 651787;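 active = activation above the run cutoff, the mean activation over all tested wells plus 3 SD, cut at about 12% in these data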
TAAR1 desensitize: counter-screen for human TAAR1 agonists: agonists that desensitize TAAR1. CHO RD-HGA16 hTAAR1, Fluo-8 calcium, beta-PEA response inhibition. AID 651951. shares compounds with TAAR1 agonist. hit rate 46% among 2,400. inhibition, % at 3 µM;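 active = inhibition above the run cutoff, the mean inhibition of all test compounds plus 3 SD, cut at about 49% in these data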;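 note: beta-PEA stimulus applied at its EC80; loss of beta-PEA calcium signal after compound pretreatment read as receptor desensitization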
Ga16 nonsel ant: nonselective Ga16 antagonist in TAAR1 agonist counter-screen; shares compounds with TAAR1 agonist; CHO-Ga16 ATP-induced calcium, Fluo-8 fluorescence; inhibition, % at 3 µM; hit rate 39% among 2,400; AID 651952;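 active = inhibition above the plate's mean compound inhibition plus 3 SD, computed per plate, cut at about 22% in these data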
Large screens that a line does not name were inactive (follow-up assays come after a bar, where shown); ! = not active in a repeat. Only some compounds are listed: those with a hit (about 4% of all), similar ones and a draw of the others.

COc1ccc(Cl)c(-c2cc(C(=O)Nc3ccccc3)[nH]n2)c1	none (no result: GPR7 antagonist, DAGLB inhibitor)
Cc1ccc(S(=O)(=O)N2[C@H](CC(=O)c3ccc(Cl)c(Cl)c3)OC[C@@H]2C)cc1	none (no result: GPR7 antagonist, DAGLB inhibitor)
O=S(=O)(c1ccc(NC(=S)NCCc2ccccc2)cc1)N1CCOCC1	MPTP inh 67, TAAR1 agonist 74 | Rh123 counter 85 | TAAR1 ag conf 86 | Ga16 ag counter 13 | TAAR1 desensitize 65 | Ga16 nonsel ant 26
O=C(NNc1ccccc1[N+](=O)[O-])Nc1ccc(F)cc1F	none
N#Cc1cc(C(=O)c2cc(F)ccc2O)cn(-c2nccs2)c1=O	MPTP inh 52, TAAR1 agonist 105, TAAR1 antag 68 | Rh123 counter 86 | TAAR1 ag conf 91 | Ga16 ag counter 112 | TAAR1 desensitize 67 | Ga16 nonsel ant 74
O=C(C(=O)c1ccc(O)cc1)c1ccccc1	none
CN1CCN(C(c2ccc(Cl)cc2)c2cc(Cl)c3cccnc3c2O)CC1 (centres undefined)	MPTP inh 74.7, TAAR1 agonist 69.3 | Rh123 counter inactive | TAAR1 ag conf 117.7 | Ga16 ag counter 66.8 | TAAR1 desensitize 49.5 | Ga16 nonsel ant inactive
CC1CCCN(C(=S)SCC(=O)c2cc(Br)cc(Br)c2O)C1 (centres undefined)	MPTP inh 59, TAAR1 agonist 74 | Rh123 counter 32 | TAAR1 ag conf 82 | Ga16 ag counter inactive | TAAR1 desensitize 70 | Ga16 nonsel ant inactive
CCOC(=O)c1cnc2c3c(noc13)CCC2	none (no result: MPTP inh, GPR7 antagonist, DAGLB inhibitor)
CCOC(=O)Cn1c(=N)n(CCOc2ccc3ccccc3c2)c2ccccc21	MPTP inh 91, GPR7 antagonist 21, TAAR1 agonist 58 | Rh123 counter inactive | MPTP abs DR 4 | MPTP counter DR 26 | TAAR1 ag conf 57 | Ga16 ag counter 26 | TAAR1 desensitize 51 | Ga16 nonsel ant 41
CC1=C(C(=O)N2CCOCC2)CC(CC(=O)NCc2ccco2)C(=O)N1CCC1=CCCCC1 (centres undefined)	none (no result: GPR7 antagonist)
Clc1cccc(-c2ccc(CNCc3ccccn3)o2)c1	none
C#CCN(C[C@H]1[C@H](OC(=O)Nc2cccs2)[C@H](OC(=O)Nc2cccs2)CN(C(=O)OC(C)C)N1C(=O)OC(C)C)S(=O)(=O)c1ccc(C)cc1	none (no result: MPTP inh, GPR7 antagonist, DAGLB inhibitor)
N#Cc1cc(C(=O)c2ccccc2OCC(=O)Nc2ccccc2)cn(C2CCCCC2)c1=O	none
COc1ccc(NC(=O)C2=CC(c3cccs3)=NS(=O)(=O)N2C)cc1	none
NC[C@@H]1O[C@H](C23CC4CC(CC(C4)C2)C3)Cc2c1ccc(O)c2O	MPTP inh 94, TAAR1 agonist 68, TAAR1 antag 71 (no result: GPR7 antagonist) | Rh123 counter inactive | TAAR1 ag conf 109 | Ga16 ag counter 13 | TAAR1 desensitize 88 | Ga16 nonsel ant 29
CCCCCCCCCCn1c2c(c(=N)c3c1CCC3)CCC2	MPTP inh 84.7, GPR7 antagonist 77.4, TAAR1 agonist 47.1 | Rh123 counter 99.4 | TAAR1 ag conf 52.5 | Ga16 ag counter 23.2 | TAAR1 desensitize inactive | Ga16 nonsel ant 36.7
FC(F)(F)c1cc(CO[C@@H]2CCCN[C@@H]2c2ccccc2)cc(C(F)(F)F)c1	MPTP inh 103, TAAR1 agonist 70 (no result: GPR7 antagonist) | Rh123 counter inactive | MPTP abs DR 4.3 | MPTP counter DR 54 | TAAR1 ag conf inactive | Ga16 ag counter 29 | TAAR1 desensitize inactive | Ga16 nonsel ant inactive
CCCCCCCCCCCCCCCC[n+]1ccccc1	MPTP inh 53!, TAAR1 agonist 52!, TAAR1 antag 73 (no result: GPR7 antagonist) | Rh123 counter 107 | TAAR1 ag conf inactive | Ga16 ag counter inactive | TAAR1 desensitize inactive | Ga16 nonsel ant inactive
CN1CCN(c2ccc(NC(=O)c3cccc(OCc4ccccc4)c3)cc2)CC1	MPTP inh 107, TAAR1 agonist 54 | Rh123 counter inactive | MPTP abs DR 6.6 | MPTP counter DR inactive | TAAR1 ag conf 60 | Ga16 ag counter inactive | TAAR1 desensitize 71 | Ga16 nonsel ant inactive
CC(=O)Nc1cc(-c2ccccc2N(C)C)cn2c(-c3ccc(S(C)(=O)=O)cc3)cnc12	none (no result: GPR7 antagonist, DAGLB inhibitor)
COC(=O)c1cc2c(c3c4ccccc4n(S(=O)(=O)c4ccc(OC)cc4)c13)C(=O)N(Cc1ccccc1OC)C2	none (no result: MPTP inh, GPR7 antagonist, DAGLB inhibitor)
O=[N+]([O-])c1ccc(NC(=S)N2CCc3ccccc3C2)cc1	MPTP inh 58, TAAR1 agonist 60 | Rh123 counter 65 | TAAR1 ag conf 81 | Ga16 ag counter inactive | TAAR1 desensitize 63 | Ga16 nonsel ant 22
CCCCCOc1ccc(Br)cc1/C(C)=N/NC1=NCCN1	MPTP inh 93, GPR7 antagonist 18, TAAR1 agonist 62 | Rh123 counter 24 | TAAR1 ag conf 62 | Ga16 ag counter 12 | TAAR1 desensitize inactive | Ga16 nonsel ant inactive
CC(C)(C)c1ccc(C(=O)NC(=S)NNC(=O)c2cccs2)cc1	MPTP inh 92, TAAR1 agonist 174, TAAR1 antag 105 | Rh123 counter 29 | TAAR1 ag conf 159 | Ga16 ag counter 129 | TAAR1 desensitize 107 | Ga16 nonsel ant 102
CN1CCN(C2=Cc3cc(Cl)ccc3Sc3cc(F)ccc32)CC1	MPTP inh 90.6, TAAR1 agonist 67.1 | Rh123 counter inactive | TAAR1 ag conf 89.4 | Ga16 ag counter 45.8 | TAAR1 desensitize 70.5 | Ga16 nonsel ant 45.5
CCN1CCN(c2ccc(NC(=O)CCc3c(C)nc4c(-c5ccccc5)c(C)nn4c3C)cc2)CC1	MPTP inh 54 (no result: TAAR1 agonist, TAAR1 antag) | Rh123 counter inactive | MPTP abs DR 15 | MPTP counter DR inactive | Ga16 ag counter inactive | Ga16 nonsel ant inactive
Clc1ccccc1CNCc1ccc2c(c1)OCO2	none (no result: GPR7 antagonist)
O=C(N/N=C/c1cc([N+](=O)[O-])cc(Br)c1O)C12CC3CCC(CC(C3)C1)C2	MPTP inh 83.9, TAAR1 agonist 50.0 | Rh123 counter 27.7 | TAAR1 ag conf 65.8 | Ga16 ag counter 54.1 | TAAR1 desensitize inactive | Ga16 nonsel ant inactive
